Laboratory results taken from paper PMC9701462 (Hepatology Communications, 2022).

Tests used:
Type in all cases: in vivo, human
[1] = Whole-blood pharmacokinetics; details: subjects with F2/F3 NASH, derived from CL/F and Vc/F estimates
In short: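 Whole-blood samples were taken on Day 1 and Day 28 of once-daily oral dosing and assayed for parent drug and primary metabolites. Population PK used nonlinear mixed-effects modeling with first-order conditional estimation with interaction. Model choice used −2LL, AIC/BIC, %RSE and residual/VPC diagnostics; predictions ran to 816 h. CIs came from jackknife bootstrap (500 runs). Half-life was derived from CL/F and Vc/F estimates.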

[2] = system: subjects with presumed F2/F3 NASH; assay: Collagen biomarkers; details: for Pro-C3, Mean: plasma
In short: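 Adults with presumed F2/F3 NASH were randomized 2:1 to oral active or matching placebo, given as 75-mg soft-gelatin capsules once daily in the morning, fasted, for 28 days. Collagen turnover markers were sampled at baseline (Day 1, pre-dose), after 28 days of dosing, and at end of study after a 14-day observation period. Values are summarized as mean, SD, median and range.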

[3] = system: subjects with presumed F2/F3 NASH; assay: Serum liver enzymes ALT and AST, Phase 2a exploratory efficacy; details: for ALT, Mean: serum
In short: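 Serum ALT and AST are exploratory efficacy endpoints, taken as absolute and percent change from baseline. Sampling was at Day 1 before dosing, during 28 days of once-daily fasted oral dosing, and after a 14-day off-drug observation period. Analysis used repeated-measures ANOVA/ANCOVA with Bonferroni correction, or Friedman/Savage nonparametric ANOVA when data were non-normal or sparse.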

[4] = system: subjects with presumed F2/F3 NASH; assay: Phase 2a safety and tolerability; details: 28 days
In short: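 Single-blind (subjects only), 2:1 randomized, placebo-controlled, at 10 US sites. Dosing was oral, once daily in the morning, fasted, for 28 days, as 75-mg soft-gelatin capsules. AEs, SAEs, labs (chemistry, hematology, coagulation, urinalysis), ECG, vitals and physical exams were recorded at screening, at Day 1 pre-dose baseline, then weekly for 4 weeks. Results are given as counts and percentages of the safety set per group.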

[5] = 75 mg QD oral x 28 days, Day 1 (baseline, before dosing), N = 14
[6] = 75 mg QD oral x 28 days, Day 1 (baseline, before dosing), N = 15
[7] = 75 mg QD oral x 28 days, Day 14, N = 14
[8] = 75 mg QD oral x 28 days, Day 14, N = 15
[9] = 75 mg QD oral x 28 days, Day 28, N = 14
[10] = 75 mg QD oral x 28 days, Day 28, N = 15
[11] = 75 mg QD oral x 28 days, Day 42 (after 14-day observation period), N = 14
[12] = 75 mg QD oral x 28 days, Day 42 (after 14-day observation period), N = 15
[13] = 225 mg QD oral x 28 days, Day 1 (baseline, before dosing), N = 15
[14] = 225 mg QD oral x 28 days, Day 1 (baseline, before dosing), N = 16
[15] = 225 mg QD oral x 28 days, Day 14, N = 15
[16] = 225 mg QD oral x 28 days, Day 14, N = 16
[17] = 225 mg QD oral x 28 days, Day 28, N = 15
[18] = 225 mg QD oral x 28 days, Day 28, N = 16
[19] = 225 mg QD oral x 28 days, Day 42 (after 14-day observation period), N = 16

Substance: Rencofilstat [RCF]
- effective half-life of elimination (T1/2) [1]: 33.7 ± 11.1 h
- C1M, Mean [2, 5]: 90185.71 pg/mL
- C6M, Mean [2, 5]: 25142.86 pg/mL
- PRO-C8, Mean [2, 6]: 4985.33 pg/mL
- Pro-C3, Mean [2, 5]: 23792.86 pg/mL
- C1M, Mean [2, 7]: 80125.00 pg/mL
- C6M, Mean [2, 7]: 25825.00 pg/mL
- PRO-C8, Mean [2, 8]: 4693.33 pg/mL
- Pro-C3, Mean [2, 7]: 22916.67 pg/mL
- C1M, Mean [2, 9]: 70490.91 pg/mL
- C6M, Mean [2, 9]: 23354.55 pg/mL
- PRO-C8, Mean [2, 10]: 4683.33 pg/mL
- Pro-C3, Mean [2, 9]: 22933.33 pg/mL
- C1M, Mean [2, 11]: 65309.09 pg/mL
- C6M, Mean [2, 11]: 23783.33 pg/mL
- PRO-C8, Mean [2, 12]: 4923.33 pg/mL
- PRO-C8, Mean [2, 13]: 4693.33 pg/mL
- C1M, Mean [2, 14]: 70262.50 pg/mL
- C6M, Mean [2, 14]: 31406.25 pg/mL
- Pro-C3, Mean [2, 13]: 24413.33 pg/mL
- PRO-C8, Mean [2, 15]: 4138.13 pg/mL
- C1M, Mean [2, 16]: 55843.75 pg/mL
- C6M, Mean [2, 16]: 29168.75 pg/mL
- Pro-C3, Mean [2, 15]: 22418.75 pg/mL
- PRO-C8, Mean [2, 17]: 4416.88 pg/mL
- C1M, Mean [2, 18]: 62100.00 pg/mL
- C6M, Mean [2, 18]: 31362.5 pg/mL
- Pro-C3, Mean [2, 17]: 24043.75 pg/mL
- PRO-C8, Mean ([2]; 225 mg QD oral x 28 days, Day 42 (after 14-day observation period), N = 15): 4712.94 pg/mL
- C1M, Mean [2, 19]: 69850.00 pg/mL
- C6M, Mean [2, 19]: 33168.75 pg/mL
- AST, Mean [3, 6]: 49.47 IU/L
- ALT, Mean [3, 6]: 60.53 IU/L
- AST, Mean [3, 8]: 39.42 IU/L
- ALT, Mean [3, 8]: 47.00 IU/L
- AST, Mean [3, 10]: 35.08 IU/L
- ALT, Mean [3, 10]: 42.50 IU/L
- AST, Mean [3, 12]: 41.45 IU/L
- ALT, Mean [3, 12]: 50.00 IU/L
- AST, Mean [3, 14]: 31.94 IU/L
- ALT, Mean [3, 14]: 36.06 IU/L
- AST, Mean [3, 16]: 32.82 IU/L
- ALT, Mean [3, 16]: 31.59 IU/L
- AST, Mean [3, 18]: 32.38 IU/L
- ALT, Mean [3, 18]: 30.56 IU/L
- AST, Mean [3, 19]: 31.38 IU/L
- Subjects with any TEAE ([4]; 75 mg QD oral, N = 15): 5 (33.3%) n (%)
- TEAE: Back pain ([4]; 75 mg QD oral, N = 15): 0 (0%) n (%)
- TEAE: Constipation ([4]; 75 mg QD oral, N = 15): 1 (6.7%) n (%)
- TEAE: Diarrhea ([4]; 75 mg QD oral, N = 15): 0 (0%) n (%)
- TEAE: Dizziness ([4]; 75 mg QD oral, N = 15): 0 (0%) n (%)
- TEAE: Gastrointestinal disorders ([4]; 75 mg QD oral, N = 15): 1 (6.7%) n (%)
- TEAE: Headache ([4]; 75 mg QD oral, N = 15): 0 (0%) n (%)
- TEAE: Musculoskeletal disorders ([4]; 75 mg QD oral, N = 15): 2 (13.3%) n (%)
- TEAE: Nervous system disorders ([4]; 75 mg QD oral, N = 15): 1 (6.7%) n (%)
- deaths or treatment-emergent SAEs (TESAEs) ([4]; 75 mg and 225 mg QD oral): No deaths or TESAEs
- safety signals ([4]; 75 mg and 225 mg QD oral): No safety signals were identified
- Subjects with any TEAE ([4]; 225 mg QD oral, N = 17): 10 (58.8%) n (%)
- TEAE: Back pain ([4]; 225 mg QD oral, N = 17): 1 (5.9%) n (%)
- TEAE: Constipation ([4]; 225 mg QD oral, N = 17): 2 (11.8%) n (%)
- TEAE: Diarrhea ([4]; 225 mg QD oral, N = 17): 2 (11.8%) n (%)
- TEAE: Dizziness ([4]; 225 mg QD oral, N = 17): 1 (5.9%) n (%)
- TEAE: Gastrointestinal disorders ([4]; 225 mg QD oral, N = 17): 5 (29.4%) n (%)
- TEAE: Headache ([4]; 225 mg QD oral, N = 17): 1 (5.9%) n (%)
- TEAE: Musculoskeletal disorders ([4]; 225 mg QD oral, N = 17): 2 (11.8%) n (%)
- TEAE: Nervous system disorders ([4]; 225 mg QD oral, N = 17): 2 (11.8%) n (%)
